These results are taken from ChEMBL document CHEMBL3992537, “Design, Synthesis, and Biological Evaluation of Small, High-Affinity Siglec-7 Ligands: Toward Novel Inhibitors of Cancer Immune Evasion” (J Med Chem, 2017).

Calls of active or inactive are those of the source. The rule behind the calls is not given here.

In data set [1] the target is T1, Sialic acid-binding Ig-like lectin 7 (Homo sapiens, UniProt Q9Y286). Kind of data set: Binding affinity to human IgG1-fused Siglec-7-Fc measured after 2.5 hrs by ELISA. A digest of the protocol:
(§1)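 Streptavidin-coated plates carry 4 μg/mL biotinylated 6′sialyl-N-acetyllactosamine-polyacrylamide and are BSA-blocked. Ligand 10-fold dilutions (1 mM to 1 × 10⁻⁵ mM, PBS) and hSiglec7-Fc precomplexed with AP anti-human IgG are added for 2.5 h at 37 °C. Plates are developed with p-nitrophenyl phosphate (pH 9.8) and read at 405 nm for IC50. 3′- and 6′-sialyllactose serve as references for relative potency.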
In general terms: An ELISA detects its analyte on a solid surface through an enzyme-linked reagent.

In data set [2] the target is T1, Sialic acid-binding Ig-like lectin 7. In words: Binding affinity to human IgG1-fused Siglec-7-Fc measured after 2.5 hrs by ELISA relative to 3'sialyllactose. In short, it runs like this:
as §1

Data set [3] shares this target. In words: Binding affinity to human IgG1-fused Siglec-7-Fc. In short, it runs like this: (§2)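 Siglec-7-Fc (human IgG1 fusion), 0.2 μg/mL, premixed 10 min at RT in PBS with inhibitor dilution series. The mix is then added to pelleted freshly isolated human RBCs (0.1% suspension) for 20 min on ice. Bound Fc is detected with biotin goat anti-human Fc (10 μg/mL) and streptavidin-PE, then formaldehyde-fixed and read by flow cytometry. % inhibition is from MFI, with unstained RBCs as 100% and no inhibitor as 0%. IC50 derived.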

The target is the same in data set [4]. Kind of data set: Binding affinity to human IgG1-fused Siglec-7-Fc assessed as inhibition of Siglec-7-Fc binding to RBC preincubated for 10 mins followed by RBC addition measured after 20 mins by FACS analysis relative to sodium (4S,5R,6R)-5-acetamido-4-hydroxy-2-methoxy-6-((1R,2R)-1,2,3 trihydroxypropyl)tetrahydro-2H-pyran-2-carboxylate. In short, it runs like this:
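RBC flow-cytometry competition as above: Siglec-7-Fc 0.2 μg/mL with ligand 10 min at RT, then RBCs 20 min on ice, detected by anti-Fc-biotin/streptavidin-PE MFI. The reference ligand α-Me Neu5Ac is run in the same test. Relative inhibitory potency is calculated intra-test against it to offset inter-test variation from fresh RBCs.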

The target is the same in data set [5]. Kind of data set: Binding affinity to human IgG1-fused Siglec-7-Fc assessed as inhibition of Siglec-7-Fc binding to RBC preincubated for 10 mins followed by RBC addition measured after 20 mins by FACS analysis. In short, it runs like this:
as §2
Background: In flow cytometry, cells or beads pass a laser one at a time.

Data set [6] addresses Sialic acid-binding Ig-like lectin 9 (Homo sapiens) (UniProt Q9Y336). Kind of data set: Binding affinity to human IgG1-fused Siglec-9-Fc assessed as inhibition of Siglec-9-Fc binding to K562 cells preincubated for 10 mins followed by K562 cell addition measured after 20 mins by FACS analysis. In short, it runs like this:
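Human IgG1-fused Siglec-9-Fc is preincubated with inhibitor dilutions, then co-incubated with K562 cells instead of RBCs. Later steps follow the RBC assay: anti-Fc-biotin and streptavidin-PE detection, fixation, and flow cytometry. Inhibition is calculated from MFI as for RBCs. At least three independent experiments.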

Data set [7] in a line: Cytotoxicity against human NK cells assessed as viable cells up to 10 mM. To be noted: nk cell. It is filed as cell-based. In short, it runs like this: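 Human NK cells are isolated by negative selection from PBMCs and prestimulated 24 h with 100 IU/mL IL-2. They are then incubated 24 h with the Siglec-7 inhibitor at concentrations up to 10 mM. Viability is assessed by live–dead staining and flow cytometry.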

In a further data set the test system is K562. In words: Cytotoxicity against human K562 cells assessed as viable cells. It is filed as cell-based.
The target of data set [8] is T1, Sialic acid-binding Ig-like lectin 7. In words: Ratio of 3'sialyllactose Kd to relative inhibitory potency of test compound for human IgG1-fused Siglec-7-Fc by ELISA. In short, it runs like this: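 The Kd value is extrapolated by dividing the known Kd of 3′sialyllactose by the ELISA relative inhibitory potency. The ELISA uses plate-bound 6′sialyl-LacNAc-polyacrylamide with AP-precomplexed Siglec-7-Fc, 2.5 h at 37 °C, read at 405 nm.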

A short description of data set [9]: Cytotoxicity against human MEL1106 cells assessed as viable cells. The data set is classed as cell-based.

T1 sequence (Q9Y286 whole entry, the tested form may be a part): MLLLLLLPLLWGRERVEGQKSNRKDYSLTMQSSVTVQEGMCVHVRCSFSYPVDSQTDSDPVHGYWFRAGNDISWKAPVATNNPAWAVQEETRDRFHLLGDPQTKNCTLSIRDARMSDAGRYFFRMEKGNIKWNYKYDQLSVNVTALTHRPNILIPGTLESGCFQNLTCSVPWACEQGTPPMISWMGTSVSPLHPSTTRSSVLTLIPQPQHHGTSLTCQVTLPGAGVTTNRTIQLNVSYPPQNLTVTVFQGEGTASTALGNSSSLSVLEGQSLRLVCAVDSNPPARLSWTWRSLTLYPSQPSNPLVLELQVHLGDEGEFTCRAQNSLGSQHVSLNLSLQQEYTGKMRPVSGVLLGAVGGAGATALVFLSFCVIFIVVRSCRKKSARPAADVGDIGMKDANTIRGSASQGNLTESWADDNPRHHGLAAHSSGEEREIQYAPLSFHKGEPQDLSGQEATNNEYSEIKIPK
Chain of Sialic acid-binding Ig-like lectin 9 (Homo sapiens) (Q9Y336 whole entry, the tested form may be a part): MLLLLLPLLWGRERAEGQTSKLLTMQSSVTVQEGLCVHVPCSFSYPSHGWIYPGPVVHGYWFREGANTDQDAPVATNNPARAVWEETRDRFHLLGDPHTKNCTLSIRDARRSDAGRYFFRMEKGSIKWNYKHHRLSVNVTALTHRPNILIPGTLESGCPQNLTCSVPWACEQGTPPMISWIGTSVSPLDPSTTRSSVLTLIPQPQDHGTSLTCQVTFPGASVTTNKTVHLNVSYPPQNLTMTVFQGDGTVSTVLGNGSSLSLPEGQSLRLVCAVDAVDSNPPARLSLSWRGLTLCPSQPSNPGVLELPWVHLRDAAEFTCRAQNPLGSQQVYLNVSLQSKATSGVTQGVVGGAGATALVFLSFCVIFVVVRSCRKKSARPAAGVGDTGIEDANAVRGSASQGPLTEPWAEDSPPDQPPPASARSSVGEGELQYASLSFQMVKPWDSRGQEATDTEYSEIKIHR

Broadly, the IC50 is the concentration that inhibits the measured activity by half. The Kd is the constant that tells how readily two partners part at equilibrium. A high value points to lower affinity. Consider `CC(=O)N[C@H]1[C@H]([C@H](O)[C@H](O)CO)O[C@@](OC[C@H]2O[C@@H](O[C@H]3[C@H](O)[C@@H](O)[C@H](O)O[C@@H]3CO)[C@H](O)[C@@H](O)[C@H]2O)(C(=O)O)C[C@@H]1O`, for which, in [1], the IC50 worked out at 25.6 mM. In [2], this molecule yielded a fold change (FC) of 1.4. For the same molecule, the Kd in [3] was found to be 240 µM.

On to `CC(=O)N[C@H]1[C@H]([C@H](O)[C@H](O)CNS(C)(=O)=O)O[C@@](OCCCn2cc(-c3ccc(-c4ccccc4)cc3)nn2)(C(=O)[O-])C[C@@H]1O.[Na+]`, for which the values for the fold change (FC) in data set [4] and in [2] were 3120 and 141, respectively. The IC50 in [5] stood at 2600 nM; in data set [1], 0.26 mM. Further, the inhibition result in data set [6] is “Active”. Moreover, the Activity entry (in data set [7]; with K562; in data set [9]) was “Non-Toxic” throughout. For the same molecule, in data set [8], the Ratio came to 4.8.

In data set [1], `CC(=O)N[C@H]1[C@H]([C@H](O)[C@H](O)CO)O[C@@](O[C@H]2[C@@H](O)[C@@H](CO)O[C@@H](O[C@H]3[C@H](O)[C@@H](O)[C@H](O)O[C@@H]3CO)[C@@H]2O)(C(=O)O)C[C@@H]1O` came in with an IC50 of 36.9 mM. In addition, the Kd in data set [3] stood at 680 µM.

Regarding `CCS(=O)(=O)NC[C@@H](O)[C@@H](O)[C@@H]1O[C@@](OCCCn2cc(-c3ccc(-c4ccccc4)cc3)nn2)(C(=O)O)C[C@H](O)[C@H]1NC(C)=O`, the fold change (FC) amounted to 5210 in data set [4] and 161 in [2]. The IC50 in [5] amounted to 1600 nM; in data set [1], 0.23 mM. Moreover, the Ratio in data set [8] amounted to 4.2.
